The list is not random: actives were taken first. Their share in the collection is about 29%.
tolC growth inh – E. coli tolC mutant growth inhibition; AID 573; E. coli BW25113 tolC mutant growth, OD615; 65,000 compounds, 2.2% hits; growth inhibition, % at 10 µM (by protocol);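 active = growth inhibition at or above a cutoff equal to the mean over every tested compound plus 3 SD, cut at about 60% in these data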;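 note: growth measured after 20 h incubation at 37 °C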
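Test system: tolC-deleted E. coli BW25113; medium: LB with kanamycin 50 µg/mL; compound: single-point testing at 10 µM; incubation: 20 h compound exposure of bacteria at 37 °C; signal: OD at 615 nm; evaluation: growth inhibition in percent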
CYP2C9 activ – increases human cytochrome P450 2C9 activity. 96,000 compounds, 1.4% hits. P11712. activation factor at 5 µM. AID 1024. recombinant CYP2C9, luciferin-H conversion, luminescence; stronger effect = higher value; factor 1 = untreated enzyme, 0 = blocked;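 active = activation factor of 2 or more for CYP2C9 at a 5 µM dose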;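 note: 0 = sulfaphenazole-blocked wells and 1 = vehicle-only wells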
CYP2C19 inh – inhibitors of human CYP2C19. P33261. CYP2C19 Supersomes, luciferin-H EGE luminescence, 30 min. inhibition, % at 5 µM. 96,000 compounds, 21% hits. AID 778;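 active = CYP2C19 inhibition above a set limit at 5 µM in the primary screen, cut at about 50% in these data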;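 note: plate controls were negative control wells for no effect and 2.5 mM tranylcypromine positive control for full effect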
Target sequence (P33261 whole entry, looked up): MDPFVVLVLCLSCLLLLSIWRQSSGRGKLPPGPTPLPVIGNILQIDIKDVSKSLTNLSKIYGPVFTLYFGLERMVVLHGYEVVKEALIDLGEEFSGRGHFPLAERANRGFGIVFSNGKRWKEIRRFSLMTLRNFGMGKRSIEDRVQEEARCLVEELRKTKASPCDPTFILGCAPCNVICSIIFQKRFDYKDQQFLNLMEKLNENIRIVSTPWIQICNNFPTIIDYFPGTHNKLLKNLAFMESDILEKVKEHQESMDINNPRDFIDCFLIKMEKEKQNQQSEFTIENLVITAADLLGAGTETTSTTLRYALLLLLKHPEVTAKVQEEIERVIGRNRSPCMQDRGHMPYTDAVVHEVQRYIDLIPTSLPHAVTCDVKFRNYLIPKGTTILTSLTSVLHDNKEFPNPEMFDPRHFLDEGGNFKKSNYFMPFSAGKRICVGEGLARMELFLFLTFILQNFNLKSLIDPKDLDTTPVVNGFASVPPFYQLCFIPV
CYP2C9 inh – blocks human cytochrome P450 2C9; P11712; CYP2C9 Supersomes, luciferin-H conversion, luminescence; inhibition, % at 5 µM; 96,000 compounds, 20% hits;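 active = blocking of liver enzyme CYP2C9 beyond about 50% at 5 µM, limit read from the data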
E coli WT exp – blocks growth of wild type E. coli BW25113 | OD600 absorbance | 98,000 compounds, 0.15% hits | growth inhibition, % at 100 µM;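 active = growth inhibition above about 50% at one test dose, limit read from the data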;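 note: growth measured after 20 h incubation at 37 °C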
CYP2C19 activ – increases human CYP2C19 enzyme activity; activation factor at 5 µM; recombinant CYP2C19, luciferin-H EGE luminescence; stronger effect = higher value; 0 = fully inhibited enzyme, 1 = untreated enzyme; 96,000 tested, under 10 active; P33261;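 active = activation factor of at least 2 at 5 µM in the primary screen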;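 note: 0 = wells with 2.5 mM tranylcypromine and 1 = vehicle-only wells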
Starred values were filed as active, the others as inactive; . = no result shown.

SMILES	tolC growth inh	CYP2C9 activ	CYP2C19 inh	CYP2C9 inh	E coli WT exp	CYP2C19 activ
CCCn1cc(C(CC(=O)O)C(=O)O)c2ccccc21 (stereo not drawn)	1	1.2	-16	-23	9	1.2
Nc1cc(-c2ccccc2)nn1S(=O)(=O)c1ccc(Br)cc1	.	0.5	12	49	-5	0.9
CC1CCCCC1N1CN=C(Nc2nc3ccccc3s2)NC1 (stereo not drawn)	.	1.1	5	-12	-4	1
CC(=O)c1c(C)[nH]c2ccccc2c1=O	.	1.4	-15	-40	-5	1.1
O=C(COC(=O)c1ccc2c(c1)OCO2)NCc1ccc(Cl)cc1	5	2*	37	-98	-23	0.6
Cc1ccccc1-n1nc(C)c2cc(C(=O)N3CCOCC3)sc21	6	1.3	21	-26	-1	0.8
COc1ccc(OC)c(S(=O)(=O)Nc2cc(OC)c(Cl)cc2OC)c1	22	0.4	57*	56*	6	0.4
O=C(Oc1ccc2ccccc2c1Cl)N1CCCC1	61*	0.7	75*	31	12	0.2
Nc1ncnc2c1ncn2CCOc1ccccc1	2	1.1	4	-13	-1	1
COc1ccc(CNc2nc3c(c(=O)n(Cc4ccc(Br)cc4)c(=O)n3C)n2C)cc1	21	0.4	48	63*	-13	0.5
COc1ccc(OC)c(C(=O)CSc2nc3ncccc3[nH]2)c1	-12	0.1	79*	90*	-5	0.2
O=C(CCN1C(=O)c2ccccc2C1=O)Nc1sc2c(c1C(=O)NCc1ccco1)CCCC2	23	0.1	76*	92*	-14	0.2
O=C(Nc1ccncc1)c1ccc2c(c1)OCCO2	-4	0.5	77*	50*	1	0.2
COc1ccc(-c2noc(CN(C(=O)c3cccs3)C(C)C)n2)cc1	.	0.3	34	68*	2	0.7
Cc1ccc(C)c(N=Nc2nc3ccccc3n2C)c1	.	0.7	66*	32	10	0.3
C=CCSc1nncn1/N=C/c1ccc(OC)cc1	10	0.6	82*	36	4	0.2
Cc1cccn2cc(-c3ccc(S(=O)(=O)N4CCOCC4)cc3)nc12	8	1.1	12	-8	2	0.9
CCN(CC)c1ccc(NC(=O)c2cnc3ccccn3c2=O)c(C)c1	-3	1.2	9	-24	-1	0.9
O=S(=O)(c1ccc(OCC(O)CN2CCc3ccccc3C2)cc1)N1CCOCC1 (stereo not drawn)	-1	0.9	-3	9	-2	1
CCOC(=O)N1CCN(C(=O)CSCc2nc(-c3ccccc3C)oc2C)CC1	12	0.6	59*	36	-1	0.4
O=C(CCCC(=O)OCC(F)(F)C(F)F)Nc1ccc(NC(=O)CCCC(=O)OCC(F)(F)C(F)F)cc1	.	0.8	6	18	4	0.9
CCn1c(SC(C)C(=O)O)nnc1-c1cccnc1 (stereo not drawn)	.	0.9	19	9	-4	0.8
COC(=O)c1ccc2c(=O)n(CCN3CCOCC3)c(SCC(=O)NC3CCCCC3)nc2c1	-11	.	.	.	.	.
Cc1occc1C(=O)NCc1cccs1	-12	.	.	.	-3	.
O=c1[nH]c2ccccc2n1Cc1ccc(F)cc1	20	.	.	.	.	.
SMILES	tolC growth inh	CYP2C9 activ	CYP2C19 inh	CYP2C9 inh	E coli WT exp	CYP2C19 activ
COc1cc2c(cc1OC)C1(Nc3c-2c(-c2ccccc2)nn3-c2ccccc2)C(=O)Nc2ccccc21 (stereo not drawn)	.	0.4	3	60*	-16	1
CC(=O)NCCNC(=O)CCNC(=O)c1ccc(Cl)cc1	.	0.9	8	6	1	0.9
O=C(OCc1ccc(F)cc1Cl)c1ccccn1	-14	0.8	80*	17	9	0.2
CCS(=O)(=O)n1nc(-c2ccc(Cl)cc2)nc1N	-8	0.9	53*	8	7	0.5
COC(=O)c1[nH]c2cc(OC)ccc2c1N	-16	1	22	3	4	0.8
COc1cc2c(cc1NC(=O)C(c1ccccc1)c1ccccc1)CCCC2	.	0	83*	96*	-11	0.2
CN(C)/C=C(/C#N)C(=O)c1cccc(Oc2ccc(C(C)(C)C)cc2)c1	.	0.5	78*	50	-6	0.2
Cc1nc2ncnn2c(N2CCN(C(=O)Cc3cccs3)CC2)c1C	-19	0.9	1	6	3	1
COc1ccc(/C=N/NC(=O)c2nc(-c3ccccc3)cc(-c3ccccc3)n2)cc1OC	.	1.1	1	-6	-17	1

Assay outcomes (PubChem)
